What was measured:
[1] = Toxicity in BALB/c mouse assessed as muscle spasm at 50 to 100 mg/kg, ig administered for 14 days; format: organism-based; conditions: in vivo, po, 336 h, dose 50-100 mg/kg, time 14 day
How it was run: (§1)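 BALB/c mice, 10 per group, gavaged daily for 14 days at 50 or 100 mg/kg; blank control group included. Hair, behaviour and neurological signs (fremitus, convulsion, spasm, gait disturbance) were observed. At day 14, mice were weighed and given routine blood tests and serum biochemistry (ALT, AST, urea, creatinine; n = 10). Liver and kidney were examined on paraffin-embedded histology sections.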

[2] = Toxicity in BALB/c mouse assessed as convulsion at 50 to 100 mg/kg, ig administered for 14 days; format: organism-based; conditions: in vivo, po, 336 h, dose 50-100 mg/kg, time 14 day; how it was run: as §1
[3] = Toxicity in BALB/c mouse assessed as effect on body weight at 50 to 100 mg/kg, ig administered for 14 days; format: organism-based; conditions: in vivo, po, 336 h, dose 50-100 mg/kg, time 14 day; how it was run: as §1
[4] = AUC (0 to t) in Sprague-Dawley rat at 10 mg/kg, po by LC-MS/MS analysis; format: ADME, organism-based; set-up: dose 10 mg/kg; conditions: in vivo
[5] = Half life in Sprague-Dawley rat at 10 mg/kg, po by LC-MS/MS analysis; format: ADME, organism-based; conditions: in vivo
How it was run: (§2)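 SD rats dosed iv or intragastrically. Plasma (50 µL) was mixed with diclofenac internal standard (50 ng/mL, 300 µL), vortexed, centrifuged at 4 °C, and the supernatant analysed by LC/MS/MS against spiked standard and QC curves. Noncompartmental parameters calculated; mean ± SD, n = 3 (bioavailability excepted).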

[6] = Initial concentration in Sprague-Dawley rat at 2 mg/kg, iv by LC-MS/MS analysis; format: ADME, organism-based; conditions: in vivo; how it was run: as §2
[7] = Half life in Sprague-Dawley rat at 2 mg/kg, iv by LC-MS/MS analysis; format: ADME, organism-based; conditions: in vivo; how it was run: as §2
[8] = Apparent permeability across apical to basolateral side in human Caco-2 cells at 10 uM incubated for 2 hrs LC-MS/MS analysis; format: ADME, cell-based; conditions: Caco-2
How it was run: (§3)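 Caco-2 monolayers, apical to basolateral direction. Plates preincubated 30 min at 37 °C, then exposed to 10 µM compound for 2 h at 37 °C without shaking. Donor and receiver samples were quenched, centrifuged and measured by LC/MS/MS, in duplicate. Papp calculated from receiver concentration, area and time. Monolayer integrity checked by TEER and by Lucifer yellow leakage (30 min, 37 °C, ex 485/em 530 nm).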

[9] = Permeability across apical to basolateral side in human Caco-2 cells assessed as […] yellow leakage at 10 uM incubated for 2 hrs LC-MS/MS analysis; format: ADME, cell-based; conditions: caco-2, 2 h; how it was run: as §3
Cytochrome P450 2C9 = Cytochrome P450 2C9 (Homo sapiens, UniProt P11712); test: Inhibition of CYP2C9 in human liver microsomes using diclofenac as substrate incubated for 5 mins followed by NADPH addition and measured after 20 mins by LC-MS/MS analysis; format: ADME
Cytochrome P450 2C9, sequence (P11712 whole entry): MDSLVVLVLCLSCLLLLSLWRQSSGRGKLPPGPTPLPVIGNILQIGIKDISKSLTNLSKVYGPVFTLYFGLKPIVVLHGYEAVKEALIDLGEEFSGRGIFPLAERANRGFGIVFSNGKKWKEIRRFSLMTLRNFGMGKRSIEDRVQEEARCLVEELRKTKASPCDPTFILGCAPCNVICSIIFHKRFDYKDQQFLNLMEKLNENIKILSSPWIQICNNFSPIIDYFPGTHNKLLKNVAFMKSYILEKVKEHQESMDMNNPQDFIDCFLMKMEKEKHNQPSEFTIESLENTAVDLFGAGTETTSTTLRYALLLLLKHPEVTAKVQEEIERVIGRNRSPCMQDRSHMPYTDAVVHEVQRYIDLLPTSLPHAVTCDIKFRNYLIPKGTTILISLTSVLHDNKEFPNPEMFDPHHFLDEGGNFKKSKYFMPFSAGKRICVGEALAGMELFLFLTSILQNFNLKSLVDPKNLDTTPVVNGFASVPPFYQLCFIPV

[10] = Toxicity in BALB/c mouse assessed as effect on behavioral change at 50 to 100 mg/kg, ig administered for 14 days; format: organism-based; conditions: in vivo, po, 336 h, dose 50-100 mg/kg, time 14 day; how it was run: as §1
[11] = Toxicity in BALB/c mouse assessed as inflammatory infiltration in liver at 50 to 100 mg/kg, ig administered for 14 days; format: organism-based; conditions: in vivo, po, 336 h, dose 50-100 mg/kg, time 14 day; how it was run: as §1
[12] = Toxicity in BALB/c mouse assessed as hepatocyte necrotic foci at 50 to 100 mg/kg, ig administered for 14 days; format: organism-based; conditions: in vivo, po, 336 h, dose 50-100 mg/kg, time 14 day; how it was run: as §1
[13] = Renal toxicity in BALB/c mouse assessed as effect on serum urea level at 50 to 100 mg/kg, ig administered for 14 days; format: organism-based; conditions: in vivo, po, 336 h, dose 50-100 mg/kg, time 14 day; how it was run: as §1
in vitro = conditions: human, liver microsomes

For `COc1ccc2cc(C(=O)NCCN(C)C)oc2c1.CS(=O)(=O)O`, the Activity [1] was “Non-Toxic”, the Activity [2] was “Non-Toxic” and the Activity [3] was “Non-Toxic”. It also gave an AUC(0-t) [4] of 278 ng·h/mL, a half-life [5] of 4.53 h and a C0 [6] of 17.2 ng/mL. For the same molecule, the half-life [7] was 2.52 h, the Papp A→B at 2 h, 10 µM [8] was 9.34 ×10⁻⁶ cm/s and the Activity [9] was 0.158%. For the same molecule, the IC50 (Cytochrome P450 2C9) was over 10 µM, the Activity [10] was “Non-Toxic” and the Activity [11] was “Toxic”. The Activity [12] was “Toxic”, the Activity [13] was “Non-Toxic” and the microsomal CLint at 0.5 h, 100 µM (in vitro) was 6.73 µL/min/mg.
